From ChEMBL document CHEMBL3792373, “Anti-methicillin resistant Staphylococcus aureus activity, synergism with oxacillin and molecular docking studies of metronidazole-triazole hybrids” (Eur J Med Chem, 2016)
Converted amounts (≈) assume the structure as drawn.

Key:
[1] = system: Staphylococcus aureus; assay: Antimicrobial activity against methicillin-resistant Staphylococcus aureus isolate 6a after 24 hrs by agar plate dilution method in presence of oxacillin (1:1); format: functional
Procedure, shortened: (§1)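 Clinical MRSA isolates, from axilla/nasal swabs and identified by mannitol salt agar, Gram stain and coagulase test. […] Inoculum adjusted to McFarland 0.5 in water. Plates incubated 24 h at 37 °C and scored for growth spots. Dilution series quality-controlled with S. aureus NCTC 6571. Combination lines used a 1:1 mixture with oxacillin.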

[2] = system: Staphylococcus aureus; assay: Antimicrobial activity against methicillin-resistant Staphylococcus aureus isolate 20a after 24 hrs by agar plate dilution method; format: functional
Procedure, shortened: (§2)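 Clinical MRSA isolates from axilla/nasal swabs, identified by mannitol salt agar, Gram stain and coagulase test. Agar plate dilution with compound series 0.03–128 µg/mL. Inoculum suspended in water to McFarland 0.5. Incubation 24 h at 37 °C. MIC read as the lowest level without white growth spots. Dilution series quality-controlled with S. aureus NCTC 6571.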

[3] = system: Staphylococcus aureus; assay: Antimicrobial activity against methicillin-resistant Staphylococcus aureus isolate 4a after 24 hrs by agar plate dilution method in presence of oxacillin (1:1); format: functional
Procedure, shortened: (§3)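 Test compound and oxacillin mixed 1:1, each at 32 µg/mL in the mixture, then serially diluted into agar plates. Clinical MRSA isolates at McFarland 0.5 in water were spotted onto the plates and incubated 24 h at 37 °C. Growth was read as white spots. NCTC 6571 S. aureus served as the dilution-series control.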

[4] = Cytotoxicity against human THP1 cells upto 50 uM treated 3 times per week for 14 days by MTT assay; format: cell-based; settings: thp-1, 336 h
[5] = system: Staphylococcus aureus; assay: Antimicrobial activity against methicillin-resistant Staphylococcus aureus isolate 23a after 24 hrs by agar plate dilution method in presence of oxacillin (1:1); format: functional; procedure, shortened: as §3
[6] = system: Staphylococcus aureus; assay: Antimicrobial activity against methicillin-resistant Staphylococcus aureus isolate 21a after 24 hrs by agar plate dilution method in presence of oxacillin (1:1); format: functional; procedure, shortened: as §3
[7] = system: Staphylococcus aureus; assay: Antimicrobial activity against methicillin-resistant Staphylococcus aureus isolate 17a after 24 hrs by agar plate dilution method; format: functional; procedure, shortened: as §2
[8] = system: Staphylococcus aureus; assay: Antimicrobial activity against methicillin-resistant Staphylococcus aureus isolate 27a after 24 hrs by agar plate dilution method in presence of oxacillin (1:1); format: functional; procedure, shortened: as §3
[9] = system: Staphylococcus aureus; assay: Antimicrobial activity against methicillin-resistant Staphylococcus aureus isolate 18a after 24 hrs by agar plate dilution method in presence of oxacillin (1:1); format: functional; procedure, shortened: as §3
[10] = system: Staphylococcus aureus; assay: Antimicrobial activity against methicillin-resistant Staphylococcus aureus isolate 28a after 24 hrs by agar plate dilution method in presence of oxacillin (1:1); format: functional; procedure, shortened: as §3
[11] = system: Staphylococcus aureus; assay: Antimicrobial activity against methicillin-resistant Staphylococcus aureus isolate 12a after 24 hrs by agar plate dilution method; format: functional; procedure, shortened: as §2
[12] = system: Staphylococcus aureus; assay: Antimicrobial activity against methicillin-resistant Staphylococcus aureus isolate 26a after 24 hrs by agar plate dilution method; format: functional; procedure, shortened: as §2
[13] = system: Staphylococcus aureus; assay: Antimicrobial activity against methicillin-resistant Staphylococcus aureus isolate 27a after 24 hrs by agar plate dilution method; format: functional; procedure, shortened: as §2
[14] = system: Staphylococcus aureus; assay: Bactericidal activity against methicillin-resistant Staphylococcus aureus isolate 1a assessed as reduction in colony counts at 32 ug/ml after 20 hrs by pour plate method in presence of oxacillin (1:1) (reference value: 12.73 +/- 0.223 log10CFU/ml); format: functional
[15] = system: Staphylococcus aureus; assay: Antimicrobial activity against methicillin-resistant Staphylococcus aureus isolate 3a after 24 hrs by agar plate dilution method; format: functional; procedure, shortened: as §2
[16] = system: Staphylococcus aureus; assay: Antimicrobial activity against methicillin-resistant Staphylococcus aureus isolate 22a after 24 hrs by agar plate dilution method in presence of oxacillin (1:1); format: functional; procedure, shortened: as §3
[17] = system: Staphylococcus aureus; assay: Antimicrobial activity against methicillin-resistant Staphylococcus aureus isolate 6a after 24 hrs by agar plate dilution method; format: functional; procedure, shortened: as §1
[18] = system: Staphylococcus aureus; assay: Bactericidal activity against methicillin-resistant Staphylococcus aureus isolate 1a assessed as reduction in colony counts at 32 ug/ml after 16 hrs by pour plate method (reference value: 12.50 +/- 0.291 log10CFU/ml); format: functional
[19] = system: Staphylococcus aureus; assay: Antimicrobial activity against methicillin-resistant Staphylococcus aureus isolate 19a after 24 hrs by agar plate dilution method in presence of oxacillin (1:1); format: functional; procedure, shortened: as §3
[20] = system: Staphylococcus aureus; assay: Bactericidal activity against methicillin-resistant Staphylococcus aureus isolate 1a assessed as reduction in colony counts at 32 ug/ml after 20 hrs by pour plate method (reference value: 12.73 +/- 0.223 log10CFU/ml); format: functional
[21] = system: Staphylococcus aureus; assay: Antimicrobial activity against methicillin-resistant Staphylococcus aureus isolate 13a after 24 hrs by agar plate dilution method; format: functional; procedure, shortened: as §2
[22] = system: Staphylococcus aureus; assay: Antimicrobial activity against methicillin-resistant Staphylococcus aureus isolate 12a after 24 hrs by agar plate dilution method in presence of oxacillin (1:1); format: functional; procedure, shortened: as §3
[23] = system: Staphylococcus aureus; assay: Antimicrobial activity against methicillin-resistant Staphylococcus aureus isolate 14a after 24 hrs by agar plate dilution method in presence of oxacillin (1:1); format: functional; procedure, shortened: as §3
[24] = system: Staphylococcus aureus; assay: Antimicrobial activity against methicillin-resistant Staphylococcus aureus isolate 21a after 24 hrs by agar plate dilution method; format: functional; procedure, shortened: as §2
[25] = system: Staphylococcus aureus; assay: Bactericidal activity against methicillin-resistant Staphylococcus aureus isolate 1a assessed as reduction in colony counts at 32 ug/ml after 4 hrs by pour plate method (reference value: 6.14 +/- 0.456 log10CFU/ml); format: functional
[26] = system: Staphylococcus aureus; assay: Antimicrobial activity against methicillin-resistant Staphylococcus aureus isolate 26a after 24 hrs by agar plate dilution method in presence of oxacillin (1:1); format: functional; procedure, shortened: as §3
[27] = system: Staphylococcus aureus; assay: Antimicrobial activity against methicillin-resistant Staphylococcus aureus isolate 28a after 24 hrs by agar plate dilution method; format: functional; procedure, shortened: as §2
[28] = system: Staphylococcus aureus; assay: Bactericidal activity against methicillin-resistant Staphylococcus aureus isolate 1a assessed as reduction in colony counts at 32 ug/ml after 8 hrs by pour plate method (reference value: 8.30 +/- 0.442 log10CFU/ml); format: functional
[29] = system: Staphylococcus aureus; assay: Antimicrobial activity against methicillin-resistant Staphylococcus aureus isolate 16a after 24 hrs by agar plate dilution method; format: functional; procedure, shortened: as §2
[30] = system: Staphylococcus aureus; assay: Antimicrobial activity against methicillin-resistant Staphylococcus aureus isolate 3a after 24 hrs by agar plate dilution method in presence of oxacillin (1:1); format: functional; procedure, shortened: as §3
[31] = system: Staphylococcus aureus; assay: Bactericidal activity against methicillin-resistant Staphylococcus aureus isolate 1a assessed as reduction in colony counts at 32 ug/ml after 24 hrs by pour plate method in presence of oxacillin (1:1) (reference value: 12.64 +/- 0.224 log10CFU/ml); format: functional
[32] = system: Staphylococcus aureus; assay: Antimicrobial activity against methicillin-resistant Staphylococcus aureus isolate 1a after 24 hrs by agar plate dilution method; format: functional; procedure, shortened: as §2
[33] = system: Staphylococcus aureus; assay: Antimicrobial activity against methicillin-resistant Staphylococcus aureus isolate 15a after 24 hrs by agar plate dilution method; format: functional; procedure, shortened: as §2
[34] = system: Staphylococcus aureus; assay: Bactericidal activity against methicillin-resistant Staphylococcus aureus isolate 1a assessed as reduction in colony counts at 32 ug/ml after 16 hrs by pour plate method in presence of oxacillin (1:1) (reference value: 12.50 +/- 0.291 log10CFU/ml); format: functional
[35] = system: Staphylococcus aureus; assay: Antimicrobial activity against methicillin-resistant Staphylococcus aureus isolate 17a after 24 hrs by agar plate dilution method in presence of oxacillin (1:1); format: functional; procedure, shortened: as §3
[36] = system: Staphylococcus aureus; assay: Antimicrobial activity against methicillin-resistant Staphylococcus aureus isolate 4a after 24 hrs by agar plate dilution method; format: functional; procedure, shortened: as §2
[37] = system: Staphylococcus aureus; assay: Antimicrobial activity against methicillin-resistant Staphylococcus aureus isolate 24a after 24 hrs by agar plate dilution method; format: functional; procedure, shortened: as §2
[38] = system: Staphylococcus aureus; assay: Antimicrobial activity against methicillin-resistant Staphylococcus aureus isolate 29a after 24 hrs by agar plate dilution method; format: functional; procedure, shortened: as §2
[39] = system: Staphylococcus aureus; assay: Antimicrobial activity against methicillin-resistant Staphylococcus aureus isolate 2a after 24 hrs by agar plate dilution method; format: functional; procedure, shortened: as §2

## Cc1ncc([N+](=O)[O-])n1CCn1cc(COc2c(Cl)cccc2Cl)nn1
[1]
  MIC: 1 µg/mL
[2]
  MIC: > 128 µg/mL
[3]
  MIC: 2 µg/mL
[4]
  Activity: Non-toxic
[5]
  MIC: 4 µg/mL
[6]
  MIC: 1 µg/mL
[7]
  MIC: 32 µg/mL (≈ 80.6 µM)
[8]
  MIC: 4 µg/mL
[9]
  MIC: 4 µg/mL
[10]
  MIC: 1 µg/mL
[11]
  MIC: 32 µg/mL (≈ 80.6 µM)
[12]
  MIC: 64 µg/mL (≈ 161 µM)
[13]
  MIC: 64 µg/mL (≈ 161 µM)
[14]
  Activity: 5.26 log10CFU/ml
[15]
  MIC: 4 µg/mL (≈ 10.1 µM)
[16]
  MIC: 4 µg/mL
[17]
  MIC: 4 µg/mL (≈ 10.1 µM)
[18]
  Activity: 5.53 log10CFU/ml
[19]
  MIC: 2 µg/mL
[20]
  Activity: 5.57 log10CFU/ml
[21]
  MIC: 64 µg/mL (≈ 161 µM)
[22]
  MIC: 2 µg/mL
[23]
  MIC: 4 µg/mL
[24]
  MIC: 4 µg/mL (≈ 10.1 µM)
[25]
  Activity: 5.65 log10CFU/ml
[26]
  MIC: 4 µg/mL
[27]
  MIC: 128 µg/mL (≈ 322 µM)
[28]
  Activity: 6.05 log10CFU/ml
[29]
  MIC: 32 µg/mL (≈ 80.6 µM)
[30]
  MIC: 1 µg/mL
[31]
  Activity: 5.6 log10CFU/ml
[32]
  MIC: 4 µg/mL (≈ 10.1 µM)
[33]
  MIC: > 128 µg/mL
[34]
  Activity: 4.52 log10CFU/ml
[35]
  MIC: 1 µg/mL
[36]
  MIC: 4 µg/mL (≈ 10.1 µM)
[37]
  MIC: > 128 µg/mL
[38]
  MIC: 128 µg/mL (≈ 322 µM)
[39]
  MIC: 4 µg/mL (≈ 10.1 µM)
